Results reported in ChEMBL document CHEMBL4017497, “Structure-Affinity Relationships and Structure-Kinetics Relationships of Pyrido[2,1-f]purine-2,4-dione Derivatives as Human Adenosine A3 Receptor Antagonists” (J Med Chem, 2017).
pKi: −log10 of the molar value.

Legend:
[1] = biological target: T1, Adenosine receptor A3 (Homo sapiens) (UniProt P0DMS8); assay: (§1) Displacement of [3H]PSB-11 from human adenosine A3 receptor expressed on CHO cell membranes after 2 hrs by scintillation spectrometry
T1 sequence (whole entry): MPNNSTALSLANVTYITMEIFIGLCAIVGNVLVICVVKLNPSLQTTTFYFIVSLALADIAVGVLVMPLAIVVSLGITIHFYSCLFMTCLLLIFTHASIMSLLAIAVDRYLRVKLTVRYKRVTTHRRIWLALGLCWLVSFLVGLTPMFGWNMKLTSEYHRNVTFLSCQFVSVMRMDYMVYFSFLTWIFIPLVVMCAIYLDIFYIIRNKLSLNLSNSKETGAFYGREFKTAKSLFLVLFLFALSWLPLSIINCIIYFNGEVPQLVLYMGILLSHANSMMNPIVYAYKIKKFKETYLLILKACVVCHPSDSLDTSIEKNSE

Adenosine receptor A3 [2] = biological target: T2, Adenosine receptor A3 (Homo sapiens, UniProt P0DMS8); assay: as §1
T2 sequence (P0DMS8 whole entry): T1 sequence (whole entry)

[3] = biological target: T1, Adenosine receptor A3 (Homo sapiens); assay: Displacement of [3H]PSB-11 from human adenosine A3 receptor expressed on CHO cell membranes assessed as kinetic rate index at IC50 measured after 240 mins by scintillation spectrometry
Summary of the method: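 Dual-point competition association at 10 °C. […] Specific binding read at 20 min (t1) and 240 min (t2); KRI derived from these two time points. n = 2 or 3.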

[4] = biological target: T1, Adenosine receptor A3 (Homo sapiens); assay: Displacement of [3H]PSB-11 from human adenosine A3 receptor expressed on CHO cell membranes assessed as association rate constant after 120 mins by scintillation spectrometry
[5] = biological target: T1, Adenosine receptor A3 (Homo sapiens); assay: Displacement of [3H]PSB-11 from human adenosine A3 receptor expressed on CHO cell membranes assessed as dissociation rate constant after 120 mins by scintillation spectrometry
Adenosine receptor A3 [6] = biological target: T2, Adenosine receptor A3; assay: Antagonist activity at human adenosine A3 receptor expressed in CHO cell membranes assessed as inhibition of 2-Cl-IB-MECA-induced [35S]GTPgammaS binding measured after 30 mins; assay type: functional; conditions: read-out: pA2 (converted)
Summary of the method: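 CHOhA3 membranes (15 μg) in 50 mM Tris-HCl, 5 mM MgCl2, 1 mM EDTA, 0.05% BSA, 1 mM DTT, pH 7.4, with 1 μM GDP and 5 μg saponin. […] 2-Cl-IB-MECA 0.1 nM–10 μM with ~0.3 nM [35S]GTPγS, 30 min at 25 °C. Filtration. Schild analysis from EC50 shifts gives pA2 and slope.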

Adenosine receptor A3 [7] = biological target: T2, Adenosine receptor A3; assay: Antagonist activity at human adenosine A3 receptor expressed in CHO cell membranes assessed as inhibition of 2-Cl-IB-MECA-induced [35S]GTPgammaS binding preincubated with or without for 60 mins followed by addition of 2-Cl-IB-MECA and [35S]GTPgammaS measured after 30 mins; assay type: functional; conditions: read-out: pA2 (converted)

SMILES	inhibition [1]	pKi (Adenosine receptor A3 [2])	Activity index [3]	K [4]	K [5]	Kb (Adenosine receptor A3 [6]) [nM]	Kb (Adenosine receptor A3 [7]) [nM]
COc1ccn2c(c1)nc1c2c(=O)n(CC2CCC2)c(=O)n1Cc1ccccc1	Dose-dependent effect	8.57	1.48				
COc1ccn2c(c1)nc1c2c(=O)n(C)c(=O)n1Cc1ccccc1	Dose-dependent effect	7.68	0.54				
CCCCCCn1c(=O)c2c(nc3cc(OC)ccn32)n(Cc2ccccc2)c1=O	Dose-dependent effect	8.55	2.18	2.3 ×10⁵ /M/s	8.2 ×10⁻⁵ /s		
COc1ccn2c(c1)nc1c2c(=O)n(CC2CC2)c(=O)n1CCc1ccccc1	Dose-dependent effect	8.11	1.09				
COc1ccn2c(c1)nc1c2c(=O)n(CC2CC2)c(=O)n1Cc1ccc(Br)cc1	Dose-dependent effect	8.92	1.19				
COc1ccn2c(c1)nc1c2c(=O)n(CCC(C)C)c(=O)n1Cc1ccccc1	Dose-dependent effect	8.46	1.39				
COc1ccn2c(c1)nc1c2c(=O)n(C[Si](C)(C)C)c(=O)n1Cc1ccccc1	Dose-dependent effect	8.57	1.36				
C=CCn1c(=O)c2c(nc3cc(OC)ccn32)n(Cc2ccccc2)c1=O	Dose-dependent effect	8.23	0.72				
COc1ccc(Cn2c(=O)n(CC3CC3)c(=O)c3c2nc2cc(OC)ccn23)cc1	Dose-dependent effect	8.85	1.39	4.8 ×10⁵ /M/s	7.8 ×10⁻⁵ /s		
CCn1c(=O)c2c(nc3cc(OC)ccn32)n(Cc2ccccc2)c1=O	Dose-dependent effect	7.97	0.8				
COc1ccn2c(c1)nc1c2c(=O)n(CCCO)c(=O)n1Cc1ccccc1	Dose-dependent effect	7.09	1.04				
COc1ccn2c(c1)nc1c2c(=O)n(CC2CC2)c(=O)n1Cc1ccccc1	Dose-dependent effect	9.00	2.68	2.8 ×10⁶ /M/s	6 ×10⁻⁵ /s		
COc1ccn2c(c1)nc1c2c(=O)n(CC2CC2)c(=O)n1Cc1cccc(C)c1	Dose-dependent effect	8.82	1.18				
COc1ccn2c(c1)nc1c2c(=O)n(CC(C)(C)C)c(=O)n1Cc1ccccc1	Dose-dependent effect	8.46	1.73	5.5 ×10⁵ /M/s	1.1 ×10⁻⁴ /s		
COc1cccc(Cn2c(=O)n(CC3CC3)c(=O)c3c2nc2cc(OC)ccn23)c1	Dose-dependent effect	9.42	2.24	4.8 ×10⁵ /M/s	4.7 ×10⁻⁵ /s	1.26	
CCCCCCCn1c(=O)c2c(nc3cc(OC)ccn32)n(Cc2ccccc2)c1=O	Dose-dependent effect	8.17	4.06	4.2 ×10⁵ /M/s	6.2 ×10⁻⁵ /s		
COc1ccn2c(c1)nc1c2c(=O)n(CC2CC2)c(=O)n1Cc1ccc(Cl)cc1	Dose-dependent effect	8.92	1.11	3 ×10⁶ /M/s	8.2 ×10⁻⁴ /s		
CCCCCn1c(=O)c2c(nc3cc(OC)ccn32)n(Cc2ccccc2)c1=O	Dose-dependent effect	8.46	1.11	1.1 ×10⁶ /M/s	6 ×10⁻⁴ /s		
COc1ccn2c(c1)nc1c2c(=O)n(CC(C)C)c(=O)n1Cc1ccccc1	Dose-dependent effect	8.92	1.64	7.8 ×10⁵ /M/s	2 ×10⁻⁴ /s		

Other lines, results leading:

inhibition [1]	pKi (Adenosine receptor A3 [2])	Activity index [3]	K [4]	K [5]	Kb (Adenosine receptor A3 [6]) [nM]	Kb (Adenosine receptor A3 [7]) [nM]	SMILES
Dose-dependent effect	8.37	1.2					C#CCn1c(=O)c2c(nc3cc(OC)ccn32)n(Cc2ccccc2)c1=O
Dose-dependent effect	7.64	0.7	4.3 ×10⁵ /M/s	6.3 ×10⁻⁴ /s			COCCn1c(=O)c2c(nc3cc(OC)ccn32)n(Cc2ccccc2)c1=O
Dose-dependent effect	8.28	3.12	1 ×10⁵ /M/s	5.3 ×10⁻⁵ /s			COc1ccn2c(c1)nc1c2c(=O)n(CC2CC2)c(=O)n1Cc1ccc(Cl)c(Cl)c1
Dose-dependent effect							COc1ccn2c(c1)nc1c2c(=O)n(CC2CC2)c(=O)n1Cc1ccc(C)cc1
Dose-dependent effect	9.15	0.81					CCc1ccc(Cn2c(=O)n(CC3CC3)c(=O)c3c2nc2cc(OC)ccn23)cc1
Dose-dependent effect	8.49	0.99	8.5 ×10⁵ /M/s	3.2 ×10⁻⁴ /s			CCCn1c(=O)c2c(nc3cc(OC)ccn32)n(Cc2ccccc2)c1=O
Dose-dependent effect	8.85	1.23					C=CCCn1c(=O)c2c(nc3cc(OC)ccn32)n(Cc2ccccc2)c1=O
Dose-dependent effect	8.31	0.89	8.2 ×10⁵ /M/s	4.7 ×10⁻⁴ /s			COc1ccn2c(c1)nc1c2c(=O)n(CC2CC2)c(=O)n1Cc1cccc(Cl)c1
Dose-dependent effect	8.10	0.95					COc1ccn2c(c1)nc1c2c(=O)n(CCC(C)(C)C)c(=O)n1Cc1ccccc1
Dose-dependent effect	8.82	1.29					CCCCn1c(=O)c2c(nc3cc(OC)ccn32)n(Cc2ccccc2)c1=O
Dose-dependent effect	6.97	0.38	5.3 ×10⁵ /M/s	1.4 ×10⁻² /s	63.1	158	COc1ccn2c(c1)nc1c2c(=O)[nH]c(=O)n1Cc1ccccc1
